This is a sample that favours compounds with a hit; in the whole collection about 1.5% have one here.
PPC-1+TRAIL kill – compounds killing PPC-1 cancer cells with TRAIL present, primary screen, TRAIL potentiator project, ATPLite luminescence, uHTS. hit rate 0.41% among 220,000. cell killing (% activity), % at 4 µM or 5 µM. PPC-1 cells + TRAIL, ATPLite viability luminescence;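 active = cell killing above 50% in the first pass at 4 µM, then a duplicate retest at 5 µM averaging 50% or more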;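 note: plate controls were cells with TRAIL plus DMSO for no effect and medium-only wells lacking cells for full effect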
C8 TRAIL sens – viability loss with TRAIL in NB7+C8 cells, primary screen, TRAIL sensitizer project, cell-based, ATPlite luminescence; inhibition (viability loss, TRAIL sensitization), % at 10 µM; AID 624354, 2012; hit rate 1% among 360,000;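 active = compounds causing at least 50% loss of cell viability in the single-dose screen, relative to plate controls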
FLuc act counter – FLuc activators, initial screening, artefact control for FLuc-dependent activation tests, biochemical, ATPlite luminescence | Luciferin 4-monooxygenase (Photinus pyralis), P08659 | activation factor at 10 µM | 200,000 tested, under 10 active | ATPlite luciferase biochemical, 10 min; 0 = ATP-free wells, 1 = DMSO control;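 active = luciferase activation factor, scaled between plate controls, of at least 2 with compound at 10 µM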
Target sequence (P08659 whole entry, looked up): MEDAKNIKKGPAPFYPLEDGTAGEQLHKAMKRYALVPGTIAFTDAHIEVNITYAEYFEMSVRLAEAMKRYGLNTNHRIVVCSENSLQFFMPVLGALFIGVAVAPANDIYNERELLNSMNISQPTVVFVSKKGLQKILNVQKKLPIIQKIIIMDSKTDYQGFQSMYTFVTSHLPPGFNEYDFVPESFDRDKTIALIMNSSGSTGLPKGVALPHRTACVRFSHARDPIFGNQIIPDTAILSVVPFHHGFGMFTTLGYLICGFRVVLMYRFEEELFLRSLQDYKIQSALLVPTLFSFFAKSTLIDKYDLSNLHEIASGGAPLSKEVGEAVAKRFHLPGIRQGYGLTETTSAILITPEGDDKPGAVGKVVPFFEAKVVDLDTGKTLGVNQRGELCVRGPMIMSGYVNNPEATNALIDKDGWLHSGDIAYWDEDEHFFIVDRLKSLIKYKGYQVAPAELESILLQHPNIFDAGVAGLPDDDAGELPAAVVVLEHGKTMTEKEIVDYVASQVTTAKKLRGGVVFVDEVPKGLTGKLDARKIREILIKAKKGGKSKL
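Material: Luciferase/luciferin reagent mix | Doses: Test compounds dosed from 2 mM stocks in 100% DMSO | Timing: 10 min incubation after luciferase reagent addition, room temperature | Measured by: Luminescence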
FLuc inhib CS – firefly luciferase enzyme inhibitors, primary screen, artefact control for luciferase-based inhibitor screens, biochemical, luminescence, ATPLite; AID 1006, 2008; hit rate 1.5% among 200,000; Luciferin 4-monooxygenase (Photinus pyralis), P08659; 10 min; inhibition, % at 10 µM;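 active = inhibition above about 50% when tested at 10 µM, limit read from the data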
Active calls of the source: *; ! = a repeat was not active.

Screening c1coc(-c2nnc(-c3ccc4c(c3)OCO4)o2)c1 returned PPC-1+TRAIL kill 27, FLuc act counter 0.6 and FLuc inhib CS 38.
Screening COc1ccc(-c2cc3ccc(OC)cc3cn2)cc1 returned C8 TRAIL sens 77*.
Cc1ccc(S(N)(=O)=O)cc1NC(=O)c1ccc2c3c(cccc13)CC2 was read as C8 TRAIL sens -14.
O=C(CN1CCN(S(=O)(=O)c2ccc(F)cc2)CC1)Nc1ccc(Cl)c(C(F)(F)F)c1 was read as PPC-1+TRAIL kill 0, C8 TRAIL sens 60*, FLuc act counter 1.1 and FLuc inhib CS -6.
Cc1cccc(-c2nc3cc(NC(=O)C4CCCO4)ccc3o2)c1 (configuration not stated) was read as PPC-1+TRAIL kill 56*, C8 TRAIL sens 63*, FLuc act counter 0.2 and FLuc inhib CS 83*.
For Nc1ccc(-c2nc3ccc(C(=O)O)cc3s2)cc1 the results were PPC-1+TRAIL kill 31, C8 TRAIL sens 70*, FLuc act counter 0.2 and FLuc inhib CS 76*.
For Cn1c(-c2ccc(N)cc2)nc2ccccc21 the results were PPC-1+TRAIL kill 12, C8 TRAIL sens 14, FLuc act counter 0.8 and FLuc inhib CS 19.
For O=C(/C=C/C(Cl)(Cl)Cl)Nc1ccc(Cl)cc1 the results were C8 TRAIL sens 93*.
Screening Nc1sc(-c2ccccc2)cc1C(=O)N1CCNCC1 returned C8 TRAIL sens -4.
COc1cc2nc(N(CCCN(C)C)C(=O)c3ccc(C(=O)c4ccccc4)cc3)sc2cc1OC was read as C8 TRAIL sens 7.
`CCNC(=S)N/N=C(\C)c1ccc(N2CCOCC2)cc1` gave PPC-1+TRAIL kill 6, C8 TRAIL sens -1, FLuc act counter 1 and FLuc inhib CS -3.
CCN(CC)c1ccc(/C=N/NC(=O)c2ccco2)c(O)c1 was read as PPC-1+TRAIL kill 47 and C8 TRAIL sens 45.
CN(C)c1ccc(-c2cc3ccccc3c(=O)o2)cc1 was read as C8 TRAIL sens 57*.
COC(=O)[C@]12CCCCC=C1N(Cc1ccccc1)C(=O)[C@H](CC(=O)NCCC(C)C)C2 was read as C8 TRAIL sens -8.
`Cc1csc(NC(=S)NC(=O)c2ccccc2)n1` gave C8 TRAIL sens 72*.
Cc1nn(C)c(C)c1/C=C/C(=O)c1ccccc1 was read as PPC-1+TRAIL kill -12, C8 TRAIL sens -6, FLuc act counter 0.9 and FLuc inhib CS 14.
`CNC(=O)c1cc(C(=O)c2ccc(Cl)cc2)c(Br)[nH]1` gave C8 TRAIL sens 14.
Screening Cc1cc(C(=O)CN2C(=O)CCC2=O)c(C)n1Cc1ccccc1 returned PPC-1+TRAIL kill 14, C8 TRAIL sens -2, FLuc act counter 1 and FLuc inhib CS -1.
Screening C1=C(c2cc3ccccc3cn2)CCCC1 returned C8 TRAIL sens -5.
Screening CC1CCN(c2nc3ccc(C(=O)NCCCN4CCCCC4)cc3s2)CC1 returned C8 TRAIL sens 7.
O=[N+]([O-])c1ccc(/C=C/c2ccc3cccc(O)c3n2)cc1 was read as C8 TRAIL sens 47.
`Cc1ccc(C(=O)Nc2nc3ccccc3c(=O)s2)cc1` gave PPC-1+TRAIL kill 40, C8 TRAIL sens 61*, FLuc act counter 0.2 and FLuc inhib CS 80*.
For Cc1ccccc1C(=O)NC(=S)Nc1ccccc1C(F)(F)F the results were PPC-1+TRAIL kill 7, C8 TRAIL sens 1, FLuc act counter 0.3 and FLuc inhib CS 71*.
Screening CCC(C)N(CC(=O)Nc1cccc(C)c1C)C(=O)CCl (configuration not stated) returned PPC-1+TRAIL kill 9, C8 TRAIL sens 97*, FLuc act counter 1.1 and FLuc inhib CS -7.
Screening CC(C)c1ccc(OCC(=O)NC2=NCCS2)cc1 returned PPC-1+TRAIL kill 20, C8 TRAIL sens 6, FLuc act counter 0.4 and FLuc inhib CS 57*.
`CC(C)(C)NC(=O)CSc1nc(-c2ccc(F)cc2)cs1` gave PPC-1+TRAIL kill 30, C8 TRAIL sens 24, FLuc act counter 0.4 and FLuc inhib CS 55*.
O=C(Nc1ccc(-c2nc3ccccc3[nH]2)cc1)c1ccc2c(c1)OCO2 was read as PPC-1+TRAIL kill 20, C8 TRAIL sens 0, FLuc act counter 1 and FLuc inhib CS 0.
Screening CCc1ccc(OCC(=O)N/N=C(\C)c2ccc(-n3ccnc3)cc2)cc1 returned PPC-1+TRAIL kill 44, C8 TRAIL sens 33, FLuc act counter 0.3 and FLuc inhib CS 72*.
Screening CCCCCCCCN1C(=O)[C@H](CC(=O)NCc2cccc3ccccc23)C[C@@]2(C(=O)OCC)CCC=C12 returned C8 TRAIL sens 5.
`Cn1cnnc1SCC(=O)c1ccc(O)c(O)c1` gave PPC-1+TRAIL kill 2, C8 TRAIL sens 3, FLuc act counter 1.1 and FLuc inhib CS -6.
Screening O=C(CCl)Nc1ccc(-c2ccccc2)cc1 returned PPC-1+TRAIL kill 26, C8 TRAIL sens 57*, FLuc act counter 1.1 and FLuc inhib CS -7.
For CC(C)(C)c1ccc(S(=O)(=O)Nc2cccc(C3OCCCO3)c2)cc1 the results were PPC-1+TRAIL kill 7, C8 TRAIL sens 16, FLuc act counter 1.1 and FLuc inhib CS -6.
CNC(=O)/C(C#N)=C/c1c(N2CC(C)OC(C)C2)nc2ccccn2c1=O (configuration not stated) was read as PPC-1+TRAIL kill 40, C8 TRAIL sens 23, FLuc act counter 1 and FLuc inhib CS -1.
Screening C/C=C/c1ccc(OCCCNC2CCCC2)c(OC)c1 returned PPC-1+TRAIL kill 34, C8 TRAIL sens 54*, FLuc act counter 1 and FLuc inhib CS 0.
Cc1ccc(CN2CC(N3CCCCC3)CS2(=O)=O)cc1 (configuration not stated) was read as C8 TRAIL sens 11.
Screening O=C(NC(=O)c1ccc(F)cc1F)Nc1ccc(Cl)cc1 returned PPC-1+TRAIL kill 5 and C8 TRAIL sens -5.
CCOC(=O)c1c(N)sc(C(=O)Nc2ccccc2)c1C was read as PPC-1+TRAIL kill 46, C8 TRAIL sens 63*, FLuc act counter 0.2 and FLuc inhib CS 84*.
Screening O=C(COC(=O)c1ccccn1)c1cccc(Br)c1 returned C8 TRAIL sens -9.
Screening C(=NN1CCCCCC1)c1ccc2ccccc2n1 returned C8 TRAIL sens 90*.
`O=C(OCc1cc(=O)oc2cc(O)ccc12)c1cc(S(=O)(=O)N2CCOCC2)ccc1F` gave C8 TRAIL sens 68*.
